Experimental data as given in ChEMBL document CHEMBL1148973, “Bioactive friedolanostanes and 11(10-->8)-abeolanostanes from the bark of Garcinia speciosa” (2004).

Tests used:
Format in all cases: functional
MCF7 [1] = test: Cytotoxicity against human MCF7 cells after 48 hrs by SRB assay; settings: MCF7, 48 h
Summary of the method: (§1)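 SRB growth-inhibition assay following the NCI screen protocol. Cells were kept adherent in RPMI-1640 with 5% heat-inactivated FBS and 2 mM glutamine at 37 °C under 5% CO2. Plating density was 1.5 × 10^5 cells/mL for MCF-7 and SF-268 and 7.5 × 10^4 cells/mL for NCI-H-460. Cells attached overnight, then received five concentrations (top 100 µM) for 48 h. Cells were fixed in situ, stained with SRB and the bound dye solubilised. GI50 was taken from dose-response curves. Doxorubicin served as positive control.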

SF-268 = test: Cytotoxicity against human SF268 cells after 48 hrs by SRB assay; settings: SF-268, 48 h; summary of the method: as §1
NCI-H460 = test: Cytotoxicity against human NCI-H460 cells after 48 hrs by SRB assay; settings: NCI-H460, 48 h; summary of the method: as §1
MCF7 [2] = test: Induction of apoptosis in human MCF7 cells assessed as fragmentation of genomic DNA at 26 uM after 48 hrs by TUNEL assay
Summary of the method: (§2)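 MCF-7 cells were seeded at 1.5 × 10^5 cells/mL, grown 24 h at 37°, then exposed continuously for 48 h. Adherent and floating cells were harvested by trypsinisation, cytospun onto slides and fixed in 4% paraformaldehyde for 1 h at room temperature. DNA fragmentation was detected by fluorescein TUNEL with DAPI counterstain under fluorescence microscopy. Apoptotic percentage came from ≥400 cells over ≥5 random fields. Controls were untreated cells and 40 nM doxorubicin.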

MCF7 [3] = test: Induction of apoptosis in human MCF7 cells assessed as fragmentation of genomic DNA at 19.4 uM after 48 hrs by TUNEL assay; summary of the method: as §2
MCF7 [4] = test: Induction of apoptosis in human MCF7 cells assessed as fragmentation of genomic DNA at 22.3 uM after 48 hrs by TUNEL assay; summary of the method: as §2
MCF7 [5] = test: Induction of apoptosis in human MCF7 cells assessed as fragmentation of genomic DNA at 19.2 uM after 48 hrs by TUNEL assay; summary of the method: as §2
MCF7 [6] = test: Induction of apoptosis in human MCF7 cells assessed as fragmentation of genomic DNA at 15.5 uM after 48 hrs by TUNEL assay; summary of the method: as §2
MCF7 [7] = test: Induction of apoptosis in human MCF7 cells assessed as fragmentation of genomic DNA at 15.3 uM after 48 hrs by TUNEL assay; summary of the method: as §2
MCF7 [8] = test: Induction of apoptosis in human MCF7 cells assessed as fragmentation of genomic DNA at 0.043 uM after 48 hrs by TUNEL assay

Row | Structure (SMILES) | GI50 (MCF7 [1]) [µM] | GI50 (SF-268) [µM] | GI50 (NCI-H460) [µM] | Activity (MCF7 [2]) [%] | Activity (MCF7 [3]) [%] | Activity (MCF7 [4]) [%] | Activity (MCF7 [5]) [%] | Activity (MCF7 [6]) [%] | Activity (MCF7 [7]) [%] | Activity (MCF7 [8]) [%]
1 | COC(=O)/C(C)=C/[C@H](O)C[C@@H](C)[C@]1(C)CC(=O)C2=C3CC[C@H]4C(C)(C)[C@H](O)CC[C@]4(C)[C@H]3CC[C@]21C | 26 | 44.7 | 42.7 | 26.36 | – | – | – | – | – | –
2 | C/C(=C\CC[C@@H](C)[C@@]1(C)C[C@H]2O[C@]23[C@]1(C)CCC(=O)[C@@]31CC[C@H]2C(C)(C)[C@@H](O)CC[C@@]21C)C(=O)O | 63.8 | 86.4 | 68.6 | – | – | – | – | – | – | –
3 | C[C@H](CC(=O)C[C@H](C)C(=O)O)C1=CC[C@@]2(C)[C@@H]3CC[C@H]4C(C)(C)[C@H](O)CC[C@]4(C)C3=CC[C@]12C | 19.4 | 34.8 | 36.9 | – | 2.34 | – | – | – | – | –
4 | COC(=O)[C@@H](C)CC(=O)C[C@@H](C)C1=CC[C@@]2(C)[C@@H]3CC[C@H]4C(C)(C)[C@@H](O)CC[C@]4(C)C3=CC[C@]12C | > 100 | > 100 | > 100 | – | – | – | – | – | – | –
5 | COC(=O)/C(C)=C/[C@H](O)C[C@@H](C)[C@]1(C)CC=C2C3=C(CC[C@]21C)[C@@]1(C)CC[C@@H](O)C(C)(C)[C@@H]1CC3 [GARCIHOMBRONANES C] | 22.3 | 38.6 | 37.9 | – | – | 17.36 | – | – | – | –
6 | C/C(=C\C=C/[C@@H](C)[C@@]1(C)C[C@H]2O[C@]23[C@]1(C)CCC(=O)[C@@]31CC[C@H]2C(C)(C)[C@@H](O)CC[C@@]21C)C(=O)O | 69.6 | 95.7 | 70.3 | – | – | – | – | – | – | –
7 | COC(=O)/C(C)=C/[C@H]1C[C@@H](C)[C@]2(C)[C@@H](C=C3C4=C(CC[C@]32C)[C@@]2(C)CC[C@@H](O)C(C)(C)[C@@H]2CC4)O1 | 19.2 | 29.7 | 30.4 | – | – | – | 2.97 | – | – | –
8 | CC(=O)O[C@H]1CC[C@]2(C)C3=CC[C@]4(C)C([C@H](C)CC(=O)C[C@H](C)C(=O)O)=CC[C@@]4(C)[C@@H]3CC[C@H]2C1(C)C | 15.5 | 30.6 | 22.1 | – | – | – | – | 5.33 | – | –
9 | COC(=O)/C(C)=C/[C@H]1C[C@@H](C)[C@]2(C)[C@@H](C=C3C4=C(CC[C@]32C)[C@@]2(C)CC[C@@H](OC(C)=O)C(C)(C)[C@@H]2CC4)O1 | 15.3 | 28.6 | 34.4 | – | – | – | – | – | 23.54 | –
10 | COc1cccc2c1C(=O)c1c(O)c3c(c(O)c1C2=O)C[C@@](O)(C(=O)CO)C[C@@H]3O[C@H]1C[C@H](N)[C@H](O)[C@H](C)O1 [DOXORUBICIN] | 0.043 | 0.093 | 0.094 | – | – | – | – | – | – | 26.02
